Data from ChEMBL document CHEMBL5543163, “Druglike, 18F-labeled PET Tracers Targeting Fibroblast Activation Protein” (J Med Chem, 2024).
One block for each molecule: values may come before it.

Assays:
Prolyl endopeptidase FAP = molecular target: T1, Prolyl endopeptidase FAP (Homo sapiens, UniProt Q12884); assay: Inhibition of FAP (unknown origin) using Z-Gly-Pro-7-amino-4-methylcoumarine as fluorogenic substrate preincubated for 15 mins followed by substrate addition and measured after 15 mins
T1 sequence (Q12884 whole entry): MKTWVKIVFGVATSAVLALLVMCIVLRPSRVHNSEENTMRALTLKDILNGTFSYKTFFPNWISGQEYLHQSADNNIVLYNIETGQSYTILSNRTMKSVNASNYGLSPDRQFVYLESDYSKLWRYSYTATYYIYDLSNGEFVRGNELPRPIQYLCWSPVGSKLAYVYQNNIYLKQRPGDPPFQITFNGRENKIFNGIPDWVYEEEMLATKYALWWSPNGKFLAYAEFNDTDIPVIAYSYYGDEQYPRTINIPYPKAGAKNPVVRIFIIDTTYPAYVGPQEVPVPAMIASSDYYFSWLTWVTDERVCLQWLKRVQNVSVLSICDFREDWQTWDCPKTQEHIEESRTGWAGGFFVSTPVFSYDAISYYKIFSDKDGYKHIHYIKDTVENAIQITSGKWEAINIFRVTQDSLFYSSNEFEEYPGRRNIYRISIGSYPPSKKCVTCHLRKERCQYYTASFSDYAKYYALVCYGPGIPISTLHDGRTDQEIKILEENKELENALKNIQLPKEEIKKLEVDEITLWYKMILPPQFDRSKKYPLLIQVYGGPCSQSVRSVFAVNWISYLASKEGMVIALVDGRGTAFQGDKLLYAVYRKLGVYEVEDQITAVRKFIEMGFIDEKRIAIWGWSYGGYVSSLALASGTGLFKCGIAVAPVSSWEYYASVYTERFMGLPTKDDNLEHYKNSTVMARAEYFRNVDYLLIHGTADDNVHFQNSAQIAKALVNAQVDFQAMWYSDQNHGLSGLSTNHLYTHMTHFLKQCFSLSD

Dipeptidyl peptidase 4 = Dipeptidyl peptidase 4 (Homo sapiens, UniProt P27487); assay: Inhibition of DPP4 (unknown origin) using Ala-Pro-paranitroanilide as chromogenic substrate preincubated for 15 mins followed by substrate addition and measured after 15 mins
Dipeptidyl peptidase 8 = Dipeptidyl peptidase 8 (Homo sapiens, UniProt Q6V1X1); assay: Inhibition of DPP8 (unknown origin) using Ala-Pro-paranitroanilide as chromogenic substrate preincubated for 15 mins followed by substrate addition and measured after 15 mins
Prolyl endopeptidase = molecular target: T2, Prolyl endopeptidase (Homo sapiens, UniProt P48147); assay: Inhibition of PREP (unknown origin) using N-succinyl-Gly-Pro-AMC as substrate preincubated for 15 mins followed by substrate addition and measured after 15 mins
T2 sequence (P48147 whole entry): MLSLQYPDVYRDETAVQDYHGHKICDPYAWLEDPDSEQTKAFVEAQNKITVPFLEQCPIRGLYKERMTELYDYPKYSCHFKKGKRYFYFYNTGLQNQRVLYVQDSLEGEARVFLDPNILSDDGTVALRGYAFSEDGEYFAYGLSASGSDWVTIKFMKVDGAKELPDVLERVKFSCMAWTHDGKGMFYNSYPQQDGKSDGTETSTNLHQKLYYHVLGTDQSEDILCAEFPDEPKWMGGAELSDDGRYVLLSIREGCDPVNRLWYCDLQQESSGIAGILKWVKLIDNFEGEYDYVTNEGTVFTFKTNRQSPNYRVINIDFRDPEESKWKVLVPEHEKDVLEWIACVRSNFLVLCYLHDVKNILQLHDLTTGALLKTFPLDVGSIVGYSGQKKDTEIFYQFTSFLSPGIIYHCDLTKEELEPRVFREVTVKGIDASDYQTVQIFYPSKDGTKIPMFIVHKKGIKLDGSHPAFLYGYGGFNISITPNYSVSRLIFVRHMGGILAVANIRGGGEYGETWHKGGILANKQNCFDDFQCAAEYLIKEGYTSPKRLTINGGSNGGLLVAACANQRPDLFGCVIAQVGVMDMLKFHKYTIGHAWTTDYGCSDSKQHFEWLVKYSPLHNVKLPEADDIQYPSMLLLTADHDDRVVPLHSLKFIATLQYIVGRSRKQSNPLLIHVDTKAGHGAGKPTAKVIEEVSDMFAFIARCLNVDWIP

Dipeptidyl peptidase 9 = Dipeptidyl peptidase 9 (Homo sapiens, UniProt Q86TI2); assay: Inhibition of DPP9 (unknown origin) using Ala-Pro-paranitroanilide as chromogenic substrate preincubated for 15 mins followed by substrate addition and measured after 15 mins
Dipeptidyl peptidase 2 = Dipeptidyl peptidase 2 (Homo sapiens, UniProt Q9UHL4); assay: Inhibition of DPP2 (unknown origin) using Lys-Ala-pNA as substrate preincubated for 15 mins followed by substrate addition and measured after 15 mins
[1] = Drug uptake in tumor of female nude mouse harboring null mutation of CD1 antigen complex xenografted with human HT-29 cells with decreased FAP positive tumor area at 5 to 7.4 MBq, iv measured after 60 mins by immunohistochemistry analysis; assay type: ADME, organism-based, Neoplasm; settings: in vivo, 1 h, dose 5-7.4 MBq
[2] = Drug uptake in bone structures of female nude mouse harboring null mutation of CD1 antigen complex xenografted with human U-87 MG cells at 5 to 7.4 MBq, iv measured after 60 mins by gamma counter analysis; assay type: ADME, organism-based, Bone element; settings: in vivo, 1 h, dose 5-7.4 MBq
[3] = Stability in PBS assessed as compound remaining at 185 kBq measured upto 60 mins by radio-HPLC analysis; assay type: physicochemical; settings: read-out: Stability
Outline: (§1)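 Radiotracer was incubated at 37 °C for up to 60 min in PBS (0.01 M, pH 7.4) or in mouse plasma. Samples were deproteinized with an equal volume of cold ACN and centrifuged. The supernatant was analyzed by radio-HPLC with 30 s fractions γ-counted to give the intact fraction. Triplicates.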

[4] = Drug uptake in blood of female nude mouse harboring null mutation of CD1 antigen complex at 5.1 to 7.4 MBq, iv measured after 15 to 60 mins by gamma counter analysis; assay type: ADME, organism-based; settings: in vivo, dose lower 5.1 MBq, time lower 15 min, dose upper 7.4 MBq, time upper 60 min
Outline: (§2)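 Female CD1 nude mice, 6–8 weeks old (20–25 g), received the radiotracer through the lateral tail vein. At 15, 30 and 60 min p.i. (n = 3 per time point) blood was drawn by cardiac puncture and the animals were euthanized. Organs were excised, weighed and γ-counted. Uptake is expressed as %ID/g.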

[5] = Drug uptake in tumor of female nude mouse harboring null mutation of CD1 antigen complex xenografted with human U-87 MG cells with increased FAP positive tumor area at 5 to 7.4 MBq, iv measured after 60 mins by immunohistochemistry analysis; assay type: ADME, organism-based, Neoplasm; settings: in vivo, 1 h, dose 5-7.4 MBq
[6] = Ratio of drug level in tumor to muscle of female nude mouse harboring null mutation of CD1 antigen complex xenografted with human U-87 MG cells at 5 to 7.4 MBq, iv measured at 60 mins postinjection by gamma counter analysis; assay type: ADME, organism-based; settings: in vivo, 1 h, dose 5-7.4 MBq
Outline: (§3)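 Subcutaneous U-87MG xenografts (5×10^6 cells in DPBS, hind flank) were grown in female CD1 nude mice to about 200 mm3. After tail-vein radiotracer injection and a 60 min dynamic PET scan, tissues were harvested at 60 min p.i. and γ-counted (%ID/g). Tumor-to-tissue ratios are means ± SD of individual ratios, n=4 per tracer.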

[7] = Ratio of drug level in tumor to liver of female nude mouse harboring null mutation of CD1 antigen complex xenografted with human U-87 MG cells at 5 to 7.4 MBq, iv measured at 60 mins postinjection by gamma counter analysis; assay type: ADME, organism-based; settings: in vivo, 1 h, dose 5-7.4 MBq; outline: as §3
[8] = Ratio of drug level in tumor to small intestine of female nude mouse harboring null mutation of CD1 antigen complex xenografted with human U-87 MG cells at 5 to 7.4 MBq, iv measured at 60 mins postinjection by gamma counter analysis; assay type: ADME, organism-based; settings: in vivo, 1 h, dose 5-7.4 MBq; outline: as §3
[9] = Drug uptake in tumor of female nude mouse harboring null mutation of CD1 antigen complex xenografted with human U-87 MG cells at 5 to 7.4 MBq, iv measured at 60 mins by PET/CT analysis; assay type: ADME, organism-based, Neoplasm; settings: in vivo, 1 h, dose 5-7.4 MBq
Outline: (§4)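 U-87MG xenografts (5×10^6 cells, subcutaneous flank) were grown in female CD1 nude mice to about 200 mm3. Dynamic whole-body PET over 60 min p.i. was followed by CT. Images were reconstructed with OSEM 3D and expressed as %ID/mL to give time-activity curves. For blocking, the FAP inhibitor (5 mg/kg) was given via the tail vein 30 min before the tracer; n=4.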

[10] = Stability in CD1 mouse plasma assessed as compound remaining at 185 kBq measured upto 60 mins by radio-HPLC analysis; assay type: ADME, cell-free; settings: read-out: Stability; outline: as §1
[11] = Stability in PBS assessed as drug degradation at 185 kBq measured upto 60 mins by radio-HPLC analysis; assay type: physicochemical; settings: buffer, 1 h; outline: as §1
[12] = Octanol/water partition coefficient, logD of compound at 74 kBq incubated for 2 mins by gamma counter method; assay type: physicochemical
Outline: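 Octanol and PBS phases were mixed and vortexed for 2 min, then centrifuged at 3,000 rpm for 10 min. Aliquots of 0.5 mL from each phase were γ-counted and corrected for mass and density. LogD was taken as log10 of the octanol/PBS radioactivity ratio.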

[13] = Drug uptake in skull of female nude mouse harboring null mutation of CD1 antigen complex xenografted with human U-87 MG cells at 5 to 7.4 MBq, iv measured after 60 mins by gamma counter analysis; assay type: ADME, organism-based; settings: in vivo, 1 h, dose 5-7.4 MBq
[14] = Stability in female nude mouse harboring null mutation of CD1 antigen complex assessed as drug degradation at 5.1 to 7.4 MBq, iv measured at 60 mins by radio-HPLC analysis; assay type: ADME, organism-based; settings: 1 h, dose 5.1-7.4 MBq
Outline: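 Female CD1 nude mice received 5.1–7.4 MBq i.v. EDTA blood collected at 15, 30 and 60 min p.i. (n=3 per time point) was centrifuged to plasma, deproteinized with cold ACN and centrifuged. The supernatant was analyzed by radio-HPLC with 30 s fractions γ-counted to give the percent intact tracer.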

[15] = Drug uptake in liver of female nude mouse harboring null mutation of CD1 antigen complex at 5.1 to 7.4 MBq, iv measured after 15 to 60 mins by gamma counter analysis; assay type: ADME, organism-based; settings: in vivo, dose lower 5.1 MBq, time lower 15 min, dose upper 7.4 MBq, time upper 60 min; outline: as §2
[16] = Drug uptake in urinary bladder of female nude mouse harboring null mutation of CD1 antigen complex assessed as increase in renal excretion at 5.1 to 7.4 MBq, iv measured after 15 to 60 mins by gamma counter analysis; assay type: ADME, organism-based; settings: in vivo, dose lower 5.1 MBq, time lower 15 min, dose upper 7.4 MBq, time upper 60 min; outline: as §2
[17] = Drug uptake in kidney of female nude mouse harboring null mutation of CD1 antigen complex assessed as increase in renal excretion at 5.1 to 7.4 MBq, iv measured after 15 to 60 mins by gamma counter analysis; assay type: ADME, organism-based; settings: in vivo, dose lower 5.1 MBq, time lower 15 min, dose upper 7.4 MBq, time upper 60 min; outline: as §2
[18] = Stability in CD1 mouse plasma assessed as drug degradation at 185 kBq measured upto 60 mins by radio-HPLC analysis; assay type: ADME, cell-free; settings: 1 h; outline: as §1
[19] = Drug uptake in intestine of female nude mouse harboring null mutation of CD1 antigen complex at 5.1 to 7.4 MBq, iv measured after 15 to 60 mins by gamma counter analysis; assay type: ADME, organism-based; settings: in vivo, dose lower 5.1 MBq, time lower 15 min, dose upper 7.4 MBq, time upper 60 min; outline: as §2
[20] = Drug uptake in tumor of female nude mouse harboring null mutation of CD1 antigen complex xenografted with human U-87 MG cells at 5 to 7.4 MBq, iv pretreated with (S)-N-(2-(2-cyano-4,4-difluoropyrrolidin-1-yl)-2-oxoethyl)quinoline-4-carboxamide for 30 mins followed by radioligand addition and measured measured after 60 mins by PET/CT analysis; assay type: ADME, organism-based, Neoplasm; settings: in vivo, 1 h, dose 5-7.4 MBq; outline: as §4
[21] = Ratio of drug level in tumor to blood of female nude mouse harboring null mutation of CD1 antigen complex xenografted with human U-87 MG cells at 5 to 7.4 MBq, iv measured at 60 mins postinjection by gamma counter analysis; assay type: ADME, organism-based; settings: tumour, 1 h, dose 5-7.4 MBq; outline: as §3

Chain of Dipeptidyl peptidase 9 (Q86TI2 whole entry): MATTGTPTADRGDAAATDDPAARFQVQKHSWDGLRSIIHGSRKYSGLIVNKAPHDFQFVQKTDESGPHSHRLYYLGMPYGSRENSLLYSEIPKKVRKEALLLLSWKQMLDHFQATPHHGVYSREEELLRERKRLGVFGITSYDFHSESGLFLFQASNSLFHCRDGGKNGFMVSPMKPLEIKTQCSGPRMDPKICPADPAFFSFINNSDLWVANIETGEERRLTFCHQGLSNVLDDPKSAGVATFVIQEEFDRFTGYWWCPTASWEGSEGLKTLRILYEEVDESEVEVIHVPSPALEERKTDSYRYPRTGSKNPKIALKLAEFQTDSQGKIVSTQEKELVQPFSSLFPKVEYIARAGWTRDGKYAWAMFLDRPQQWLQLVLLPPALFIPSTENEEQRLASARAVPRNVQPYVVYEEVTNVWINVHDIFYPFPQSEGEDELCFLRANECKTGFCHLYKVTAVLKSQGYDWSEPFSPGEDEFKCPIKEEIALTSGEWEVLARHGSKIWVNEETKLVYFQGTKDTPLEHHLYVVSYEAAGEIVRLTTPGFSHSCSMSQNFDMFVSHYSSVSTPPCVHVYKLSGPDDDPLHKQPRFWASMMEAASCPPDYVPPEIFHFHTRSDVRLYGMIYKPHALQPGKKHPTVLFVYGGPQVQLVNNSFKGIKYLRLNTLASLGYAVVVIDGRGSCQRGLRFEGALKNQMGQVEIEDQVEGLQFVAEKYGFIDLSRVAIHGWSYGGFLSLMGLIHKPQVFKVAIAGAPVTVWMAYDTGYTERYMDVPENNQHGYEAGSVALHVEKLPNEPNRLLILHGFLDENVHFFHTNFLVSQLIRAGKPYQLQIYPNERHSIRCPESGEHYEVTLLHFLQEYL
Chain of Dipeptidyl peptidase 4 (P27487 whole entry): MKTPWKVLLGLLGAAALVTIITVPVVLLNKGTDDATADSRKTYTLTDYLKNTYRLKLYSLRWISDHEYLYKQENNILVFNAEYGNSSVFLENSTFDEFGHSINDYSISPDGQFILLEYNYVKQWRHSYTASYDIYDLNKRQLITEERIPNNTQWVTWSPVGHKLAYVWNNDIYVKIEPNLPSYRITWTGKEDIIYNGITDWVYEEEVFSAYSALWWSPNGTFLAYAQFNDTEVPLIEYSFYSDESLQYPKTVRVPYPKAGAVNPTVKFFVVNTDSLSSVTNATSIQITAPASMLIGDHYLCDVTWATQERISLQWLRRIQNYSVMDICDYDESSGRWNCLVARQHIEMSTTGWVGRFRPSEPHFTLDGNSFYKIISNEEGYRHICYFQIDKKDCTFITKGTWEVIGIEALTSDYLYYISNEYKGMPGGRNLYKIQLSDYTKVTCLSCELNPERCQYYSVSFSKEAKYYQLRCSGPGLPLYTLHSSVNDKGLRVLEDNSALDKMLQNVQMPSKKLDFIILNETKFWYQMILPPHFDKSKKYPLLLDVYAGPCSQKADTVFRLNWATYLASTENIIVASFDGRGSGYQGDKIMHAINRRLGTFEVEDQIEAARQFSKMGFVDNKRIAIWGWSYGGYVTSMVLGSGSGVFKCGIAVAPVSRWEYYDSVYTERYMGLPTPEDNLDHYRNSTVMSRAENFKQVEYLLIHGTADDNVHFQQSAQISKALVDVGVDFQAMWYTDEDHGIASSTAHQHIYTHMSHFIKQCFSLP
Chain of Dipeptidyl peptidase 8 (Q6V1X1 whole entry): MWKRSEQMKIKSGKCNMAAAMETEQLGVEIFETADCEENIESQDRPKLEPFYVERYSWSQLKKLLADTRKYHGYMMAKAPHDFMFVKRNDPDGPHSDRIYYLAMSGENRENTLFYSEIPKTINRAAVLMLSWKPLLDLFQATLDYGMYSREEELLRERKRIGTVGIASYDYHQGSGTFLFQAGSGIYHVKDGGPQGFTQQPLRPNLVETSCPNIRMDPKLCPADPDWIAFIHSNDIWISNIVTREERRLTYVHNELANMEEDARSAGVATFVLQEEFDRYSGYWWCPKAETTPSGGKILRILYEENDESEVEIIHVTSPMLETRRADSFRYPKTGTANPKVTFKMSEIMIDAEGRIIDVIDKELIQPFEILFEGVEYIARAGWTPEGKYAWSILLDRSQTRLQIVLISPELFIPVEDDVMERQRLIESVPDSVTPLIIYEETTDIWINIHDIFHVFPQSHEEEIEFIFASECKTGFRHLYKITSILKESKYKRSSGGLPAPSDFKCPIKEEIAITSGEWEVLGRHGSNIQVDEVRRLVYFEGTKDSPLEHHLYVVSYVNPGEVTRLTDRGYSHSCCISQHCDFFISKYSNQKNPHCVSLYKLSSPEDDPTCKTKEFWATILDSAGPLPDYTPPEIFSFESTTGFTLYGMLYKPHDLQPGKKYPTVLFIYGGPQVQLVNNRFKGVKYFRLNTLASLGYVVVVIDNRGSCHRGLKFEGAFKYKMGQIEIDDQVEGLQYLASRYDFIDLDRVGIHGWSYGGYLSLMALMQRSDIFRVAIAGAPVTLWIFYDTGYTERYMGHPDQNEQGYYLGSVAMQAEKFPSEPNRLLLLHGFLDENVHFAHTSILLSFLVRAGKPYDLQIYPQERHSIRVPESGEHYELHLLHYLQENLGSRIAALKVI

IC50 (Prolyl endopeptidase FAP): 0.0014 µM
IC50 (Dipeptidyl peptidase 4): > 10 µM
IC50 (Dipeptidyl peptidase 8): 5.8 µM
IC50 (Prolyl endopeptidase): > 10 µM
IC50 (Dipeptidyl peptidase 9): 1.6 µM
IC50 (Dipeptidyl peptidase 2): > 10 µM
Structure (SMILES): COC(CF)COc1ccc2nccc(C(=O)NCC(=O)N3CC(F)(F)C[C@H]3C#N)c2c1 (stereo partly drawn)

Drug uptake [1]: Not Active
Drug uptake [2]: Active
remaining at 1 h, 185 kBq [3]: > 70%
Drug uptake [4]: 0.13 % ID/g
Drug uptake [5]: Active
Ratio [6]: 5.26
Ratio [7]: 1.67
Ratio [8]: 0.12
Drug uptake [9]: < 3 %ID/ml
remaining at 1 h, 185 kBq [10]: > 70%
Stability [11]: Stable
logD at 2 min [12]: -0.27
Drug uptake [13]: Active
Stability [14]: Unstable
Drug uptake [15]: Active
Drug uptake [16]: Active
Drug uptake [17]: Active
Stability [18]: Stable
Drug uptake [19]: Active
Drug uptake [20]: Not Active
Ratio [21]: 6.56
Structure (SMILES): N#C[C@@H]1CC(F)(F)CN1C(=O)CNC(=O)c1ccnc2ccc(OCC(O)C(O)C[18F])cc12 (stereo partly drawn)

IC50 (Prolyl endopeptidase FAP): 0.00437 µM
IC50 (Dipeptidyl peptidase 4): > 10 µM
IC50 (Dipeptidyl peptidase 8): > 10 µM
IC50 (Prolyl endopeptidase): > 10 µM
IC50 (Dipeptidyl peptidase 9): > 10 µM
IC50 (Dipeptidyl peptidase 2): > 10 µM
Structure (SMILES): N#C[C@@H]1CC(F)(F)CN1C(=O)CNC(=O)c1ccnc2ccc(OCC(O)CF)cc12 (stereo partly drawn)
